Data: ChEMBL document CHEMBL4828755, “A sulfonyl fluoride derivative inhibits EGFRL858R/T790M/C797S by covalent modification of the catalytic lysine” (Eur J Med Chem, 2021)
Activity calls are given as the source filed them. The calls are words filed in the database; no cut-off is given here.

Legend:
[1] = biological target: Mitogen-activated protein kinase 3 (Homo sapiens) (UniProt P27361); experiment: Inhibition of GST-tagged human full length recombinant ERK1 expressed in Escherichia coli at 1 uM by Z'-LYTE assay
Method in brief: (§1)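 Z'-LYTE FRET kinase panel; phosphorylation of a reference peptide measured with ATP at each enzyme's Km. Compounds tested in 1% DMSO at 0.1 and/or 1 μM. Values are means of two independent experiments with standard deviations.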

[2] = biological target: Mitogen-activated protein kinase 14 (Homo sapiens) (UniProt Q16539); experiment: Inhibition of GST-tagged human full length recombinant p38 alpha expressed in Escherichia coli at 1 uM by Z'-LYTE assay; method in brief: as §1
[3] = biological target: Tyrosine-protein kinase Blk (Homo sapiens) (UniProt P51451); experiment: Inhibition of His-tagged human full length recombinant BLK expressed in baculovirus expression system at 1 uM by Z'-LYTE assay; method in brief: as §1
[4] = biological target: Cyclin-dependent kinase 5 (Homo sapiens) (UniProt Q00535); experiment: Inhibition of GST/His-tagged human full length recombinant CDK5 expressed in baculovirus expression system at 1 uM by Z'-LYTE assay; method in brief: as §1
[5] = biological target: Tyrosine-protein kinase JAK1 (Homo sapiens) (UniProt P23458); experiment: Inhibition of GST-tagged human recombinant JAK1 (866 to 1154 residues) expressed in baculovirus expression system at 1 uM by Z'-LYTE assay; method in brief: as §1
[6] = system: Epidermal growth factor receptor (Homo sapiens), P00533 [L858R,T790M,C797S]; experiment: (§2) Covalent binding affinity to recombinant EGFR L858R/T790M/C797S triple mutant (unknown origin) assessed as Lys745 sulfonylation in tryptic digested peptide IPVAIK745ELR at enzyme:compound molar concentration ratio of 1:5 incubated for 1 hr and measured following tryptic digestion by LC-HRMS analysis
Method in brief: (§3)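 Recombinant triple-mutant EGFR co-incubated with inhibitor at 1:5 molar ratio for 1 h in Kinase Buffer A (50 mM HEPES pH 7.5, 10 mM MgCl2, 1 mM EGTA, 0.01% Brij-35); DMSO vehicle control. Reduced with DTT (15 min, 60°C), alkylated with iodoacetamide, trypsin-digested overnight at 37°C (1:10 trypsin:protein), C18 cleanup, analysed by LC-HRMS in ESI positive mode.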

[7] = biological target: Epidermal growth factor receptor (Homo sapiens, UniProt P00533, C797S/L858R/T790M); experiment: Inhibition of EGFR L858R/T790M/C797S triple mutant (unknown origin) using […] preincubated with enzyme and ATP at 10XKm for 3 hrs followed by substrate addition and measured after 1 hr by TR-FRET assay
[8] = biological target: AMP-activated protein kinase, AMPK (Homo sapiens) (UniProt P54646+O43741+P54619+Q9UGJ0+Q9Y478+Q13131+Q9UGI9); experiment: Inhibition of human recombinant AMPK at 1 uM by Z'-LYTE assay; type: protein-complex assay; method in brief: as §1
[9] = system: Epidermal growth factor receptor (Homo sapiens), P00533 [L858R,T790M,C797S]; experiment: as §2, with “isotopic profiling” for “LC-HRMS”; method in brief: as §3
[10] = biological target: Vascular endothelial growth factor receptor 2 (Homo sapiens) (UniProt P35968); experiment: Inhibition of His-tagged human recombinant VEGFR2 (789 to 1356 residues) expressed in baculovirus expression system at 100 to 1000 nM by Z'-LYTE assay; conditions: dose 100-1000 nM; method in brief: as §1
[11] = biological target: T1, Inhibitor of nuclear factor kappa-B kinase subunit beta (Homo sapiens) (UniProt O14920); experiment: Inhibition of GST-tagged human full length recombinant IKKbeta expressed in baculovirus expression system at 100 to 1000 nM by Z'-LYTE assay; conditions: dose 100-1000 nM
T1 sequence (whole entry): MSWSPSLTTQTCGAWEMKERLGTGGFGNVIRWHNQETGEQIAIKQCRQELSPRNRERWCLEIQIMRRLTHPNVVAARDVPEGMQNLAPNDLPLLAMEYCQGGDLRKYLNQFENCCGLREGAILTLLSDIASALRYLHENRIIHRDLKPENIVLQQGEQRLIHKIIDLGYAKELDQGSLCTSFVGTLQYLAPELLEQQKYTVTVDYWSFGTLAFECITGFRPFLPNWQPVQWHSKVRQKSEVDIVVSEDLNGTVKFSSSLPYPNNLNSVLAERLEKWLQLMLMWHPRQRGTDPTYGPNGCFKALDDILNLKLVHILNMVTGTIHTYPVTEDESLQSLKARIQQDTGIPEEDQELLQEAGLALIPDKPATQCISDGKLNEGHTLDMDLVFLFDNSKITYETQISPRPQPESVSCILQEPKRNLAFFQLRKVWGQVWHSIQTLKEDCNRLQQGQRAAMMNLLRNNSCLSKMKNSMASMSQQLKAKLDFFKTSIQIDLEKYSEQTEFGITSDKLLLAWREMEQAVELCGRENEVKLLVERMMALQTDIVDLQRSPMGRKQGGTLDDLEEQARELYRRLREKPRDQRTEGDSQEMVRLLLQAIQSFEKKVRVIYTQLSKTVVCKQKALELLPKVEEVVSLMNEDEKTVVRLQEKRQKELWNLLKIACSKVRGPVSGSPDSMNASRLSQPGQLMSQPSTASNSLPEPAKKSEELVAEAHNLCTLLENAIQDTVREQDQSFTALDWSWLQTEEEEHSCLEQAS

Tyrosine-protein kinase JAK1 (Homo sapiens), sequence (P23458 whole entry, the tested form may be a part): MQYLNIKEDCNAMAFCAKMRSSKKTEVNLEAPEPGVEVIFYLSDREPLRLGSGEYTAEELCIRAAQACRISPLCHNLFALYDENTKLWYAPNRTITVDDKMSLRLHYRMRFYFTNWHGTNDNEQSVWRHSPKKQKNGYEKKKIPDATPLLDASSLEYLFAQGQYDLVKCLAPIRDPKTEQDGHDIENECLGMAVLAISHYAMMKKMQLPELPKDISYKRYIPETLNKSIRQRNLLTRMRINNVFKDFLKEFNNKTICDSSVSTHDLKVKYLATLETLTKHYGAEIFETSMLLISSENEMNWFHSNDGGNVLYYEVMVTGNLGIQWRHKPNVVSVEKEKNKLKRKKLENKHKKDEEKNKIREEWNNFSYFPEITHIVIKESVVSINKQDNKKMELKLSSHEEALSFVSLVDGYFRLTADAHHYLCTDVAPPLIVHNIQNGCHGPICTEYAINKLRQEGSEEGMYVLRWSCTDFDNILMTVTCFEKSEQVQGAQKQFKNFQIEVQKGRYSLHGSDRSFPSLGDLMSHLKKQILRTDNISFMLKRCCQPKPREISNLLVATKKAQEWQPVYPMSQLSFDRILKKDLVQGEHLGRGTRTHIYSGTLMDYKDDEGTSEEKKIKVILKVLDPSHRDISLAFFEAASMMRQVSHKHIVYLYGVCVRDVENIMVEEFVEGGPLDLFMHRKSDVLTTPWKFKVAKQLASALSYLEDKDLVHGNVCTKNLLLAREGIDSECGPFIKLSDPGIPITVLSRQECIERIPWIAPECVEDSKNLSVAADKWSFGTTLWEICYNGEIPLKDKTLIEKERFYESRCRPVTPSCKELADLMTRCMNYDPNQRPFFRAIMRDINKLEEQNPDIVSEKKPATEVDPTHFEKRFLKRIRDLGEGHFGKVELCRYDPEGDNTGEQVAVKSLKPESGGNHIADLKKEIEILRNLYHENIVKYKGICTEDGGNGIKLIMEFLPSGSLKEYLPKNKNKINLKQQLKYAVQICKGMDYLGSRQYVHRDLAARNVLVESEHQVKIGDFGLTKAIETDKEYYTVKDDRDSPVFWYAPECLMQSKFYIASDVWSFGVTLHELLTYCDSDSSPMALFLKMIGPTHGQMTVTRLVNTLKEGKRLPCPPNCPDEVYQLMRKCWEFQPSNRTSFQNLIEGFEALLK
Mitogen-activated protein kinase 3 (Homo sapiens), sequence (P27361 whole entry): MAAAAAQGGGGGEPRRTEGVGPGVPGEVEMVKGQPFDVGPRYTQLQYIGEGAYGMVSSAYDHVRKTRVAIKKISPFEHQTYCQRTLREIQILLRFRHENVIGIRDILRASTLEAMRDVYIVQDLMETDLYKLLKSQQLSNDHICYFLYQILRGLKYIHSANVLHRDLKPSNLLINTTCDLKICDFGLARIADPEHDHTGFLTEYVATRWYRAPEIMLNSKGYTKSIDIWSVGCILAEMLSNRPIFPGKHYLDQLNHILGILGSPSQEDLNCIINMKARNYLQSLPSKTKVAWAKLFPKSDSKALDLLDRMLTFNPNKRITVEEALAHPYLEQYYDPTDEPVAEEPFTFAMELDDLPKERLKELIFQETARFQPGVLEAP
Cyclin-dependent kinase 5 (Homo sapiens), sequence (Q00535 whole entry, looked up, the tested form may be a part): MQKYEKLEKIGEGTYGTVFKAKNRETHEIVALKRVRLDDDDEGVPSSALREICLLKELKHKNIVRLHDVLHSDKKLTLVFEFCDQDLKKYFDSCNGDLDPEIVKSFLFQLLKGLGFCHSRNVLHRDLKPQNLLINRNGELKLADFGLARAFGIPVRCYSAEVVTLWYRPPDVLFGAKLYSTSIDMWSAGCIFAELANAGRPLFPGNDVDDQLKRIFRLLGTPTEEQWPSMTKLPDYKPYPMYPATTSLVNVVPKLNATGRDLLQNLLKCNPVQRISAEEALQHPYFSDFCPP
Vascular endothelial growth factor receptor 2 (Homo sapiens), sequence (P35968 whole entry, the tested form may be a part): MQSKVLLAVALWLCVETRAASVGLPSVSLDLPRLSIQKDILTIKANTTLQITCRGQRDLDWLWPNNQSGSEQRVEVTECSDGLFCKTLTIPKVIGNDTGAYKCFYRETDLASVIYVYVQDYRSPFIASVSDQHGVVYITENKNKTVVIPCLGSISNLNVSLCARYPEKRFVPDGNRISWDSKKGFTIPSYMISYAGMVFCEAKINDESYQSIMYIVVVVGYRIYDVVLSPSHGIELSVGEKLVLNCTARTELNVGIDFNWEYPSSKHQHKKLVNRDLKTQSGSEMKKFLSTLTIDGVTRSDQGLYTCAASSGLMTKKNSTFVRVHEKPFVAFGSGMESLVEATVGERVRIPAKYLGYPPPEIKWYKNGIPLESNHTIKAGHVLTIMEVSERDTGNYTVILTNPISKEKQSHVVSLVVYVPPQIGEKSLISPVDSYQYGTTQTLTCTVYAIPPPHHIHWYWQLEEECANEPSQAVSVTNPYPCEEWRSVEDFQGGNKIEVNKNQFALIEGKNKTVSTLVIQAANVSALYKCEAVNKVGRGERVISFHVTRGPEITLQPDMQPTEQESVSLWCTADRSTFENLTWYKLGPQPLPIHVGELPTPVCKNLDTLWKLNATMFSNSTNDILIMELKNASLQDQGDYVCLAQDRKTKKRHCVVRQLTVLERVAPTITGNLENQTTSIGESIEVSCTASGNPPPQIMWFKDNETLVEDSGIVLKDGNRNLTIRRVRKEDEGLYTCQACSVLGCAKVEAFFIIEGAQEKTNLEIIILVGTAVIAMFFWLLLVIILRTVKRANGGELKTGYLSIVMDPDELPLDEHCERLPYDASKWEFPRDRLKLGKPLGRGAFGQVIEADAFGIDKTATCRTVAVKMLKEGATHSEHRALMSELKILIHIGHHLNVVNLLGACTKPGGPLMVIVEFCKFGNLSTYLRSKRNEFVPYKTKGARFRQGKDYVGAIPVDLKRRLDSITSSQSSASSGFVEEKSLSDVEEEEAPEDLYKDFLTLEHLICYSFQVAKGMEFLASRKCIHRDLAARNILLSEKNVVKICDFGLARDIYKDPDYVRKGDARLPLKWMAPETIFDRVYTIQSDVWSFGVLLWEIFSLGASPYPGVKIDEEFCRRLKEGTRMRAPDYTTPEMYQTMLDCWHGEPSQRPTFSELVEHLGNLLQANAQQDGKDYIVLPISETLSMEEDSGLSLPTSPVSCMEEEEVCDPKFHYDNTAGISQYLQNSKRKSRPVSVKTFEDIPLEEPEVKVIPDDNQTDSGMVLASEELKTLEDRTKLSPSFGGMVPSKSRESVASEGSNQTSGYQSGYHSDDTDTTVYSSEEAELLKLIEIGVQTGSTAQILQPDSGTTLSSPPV
Mitogen-activated protein kinase 14 (Homo sapiens), sequence (Q16539 whole entry): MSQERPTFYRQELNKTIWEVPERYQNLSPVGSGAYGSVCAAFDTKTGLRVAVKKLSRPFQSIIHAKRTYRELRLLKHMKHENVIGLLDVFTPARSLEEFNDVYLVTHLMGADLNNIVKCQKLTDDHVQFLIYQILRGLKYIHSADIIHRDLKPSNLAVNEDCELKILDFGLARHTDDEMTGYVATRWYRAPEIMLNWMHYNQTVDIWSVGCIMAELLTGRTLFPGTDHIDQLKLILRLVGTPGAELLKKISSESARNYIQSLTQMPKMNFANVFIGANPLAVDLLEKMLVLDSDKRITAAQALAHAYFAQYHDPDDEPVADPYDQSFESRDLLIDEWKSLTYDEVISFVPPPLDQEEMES
Tyrosine-protein kinase Blk (Homo sapiens), sequence (P51451 2-505 limits assumed): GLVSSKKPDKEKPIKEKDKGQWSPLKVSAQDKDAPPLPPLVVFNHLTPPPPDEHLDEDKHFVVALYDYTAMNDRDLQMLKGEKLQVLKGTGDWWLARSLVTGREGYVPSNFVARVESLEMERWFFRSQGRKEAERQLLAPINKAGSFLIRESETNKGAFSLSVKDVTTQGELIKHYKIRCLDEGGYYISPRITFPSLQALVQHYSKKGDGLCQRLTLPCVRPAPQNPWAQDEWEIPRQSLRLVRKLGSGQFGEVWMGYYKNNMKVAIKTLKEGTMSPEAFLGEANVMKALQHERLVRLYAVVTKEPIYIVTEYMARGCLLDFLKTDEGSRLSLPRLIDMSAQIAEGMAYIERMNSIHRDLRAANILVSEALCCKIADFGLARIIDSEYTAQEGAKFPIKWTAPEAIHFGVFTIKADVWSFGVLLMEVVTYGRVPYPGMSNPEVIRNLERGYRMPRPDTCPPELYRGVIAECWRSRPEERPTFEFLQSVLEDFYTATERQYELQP

COc1cc(N2CCN(C(C)=O)CC2)ccc1Nc1ncc(Cl)c(Nc2ccc(NCc3ccc(S(=O)(=O)F)cc3)cc2)n1
inhibition [1]: < 25% | inhibition [2]: < 25% | inhibition [3]: 100% | inhibition [4]: 90% | inhibition [5]: Active | Activity [6]: Active | IC50 [7]: 23 nM | inhibition [8]: 100% | Activity [9]: Active

C#CCNC(=O)c1cc(Nc2cc(C3CC3)[nH]n2)nc(N2CCN(Cc3ccc(S(=O)(=O)F)cc3)CC2)n1
inhibition [10]: inactive | inhibition [11]: inactive
